Screening data from PubChem BioAssay.
Arr AP2 block – inhibitors of human beta-arrestin and AP2 interaction. FITC-arrestin peptide / GST-AP2 beads, flow cytometry; AP2 beta2 appendage carries R879A mutation. inhibition, % at 10 µM. hit rate 0.31% among 340,000;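 active = inhibition above a set limit, near 3 SD of compounds lacking own fluorescence, cut at about 54% in these data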
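Assay system: GST-AP2 R879A bound to glutathione beads, E. coli-expressed; Medium: PBS with 0.05% Tween 20 and 0.1% BSA; Also added: fluorescein-tagged arrestin peptide at 50 nM final; Timing: 12 min plus 1 h, RT; Measured by: flow cytometry, FL1 (488/535 nm); Evaluation: percent drop in bead-associated FITC signal.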
Cardio protect – modulators protecting cardiomyocytes from myocardial damage | hit rate 0.63% among 360,000 | AID 588492 | protection from H2O2 cell death, % at 20 µM | H9c2 cardiomyocytes, H2O2 injury protection, ATPLite, 2 h;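 active = compounds giving at least 50% protection of heart cells from peroxide-induced death in the single-dose screen, raw or plate-pattern-corrected value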
NR3A LBD binder – modulators (binders) of human NR3A ligand-binding domain. NR3A LBD differential scanning fluorimetry, Tm shift; 0% = protein alone, 100% = glycine-bound protein. Tm shift relative to glycine control, % at 25 µM. hit rate 2.5% among 340,000. AID 1259313;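 active = melting temperature shift of at least 10% of the positive control shift, at one fixed dose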
iPSC survival up – hiPSC single-cell survival enhancement | ATPlite luminescence; 100% = ROCK inhibitor wells, 0% = DMSO | survival enhancement, % at 20 µM | hit rate 0.044% among 360,000 | AID 602274; in the data active = survival enhancement above about 18%;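 note: cells exposed to compounds for 16 hours before the ATP read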
FAS TE block – blocks the thioesterase domain of human fatty acid synthase. P49327. recombinant FAS-TE, OMFH fluorogenic substrate, fluorescence endpoint. inhibition, % at 15 µM. hit rate 0.67% among 360,000. AID 602261;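 active = compounds whose normalised, plate-corrected inhibition of enzyme fluorescence in the single-dose primary screen is 50% or more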
SENP1 FRET inh – inhibitors of human SENP1 SUMO protease catalytic domain. recombinant SENP1 catalytic domain, CyPet-SUMO1-YPet FRET cleavage. AID 624204. Q9P0U3. inhibition, % at 10 µM. hit rate 0.21% among 360,000;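 active = inhibition at least 30% at 10 µM, raw YFP signal under a set limit, fluorescence ratio 0.5 to 1.5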
Target sequence (Q9P0U3 419-644 limits assumed): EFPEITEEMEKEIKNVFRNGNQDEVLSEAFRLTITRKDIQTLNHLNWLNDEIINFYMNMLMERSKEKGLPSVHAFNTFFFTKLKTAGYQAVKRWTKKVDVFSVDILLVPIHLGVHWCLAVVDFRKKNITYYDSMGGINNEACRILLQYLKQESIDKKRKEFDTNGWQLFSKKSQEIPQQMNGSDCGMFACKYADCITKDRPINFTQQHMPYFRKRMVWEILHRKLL
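System: Recombinant human SENP1 catalytic domain, His6-tagged | Incubation: Enzyme reaction for 50 min at room temperature, dark | Medium: Tris pH 8 with BME, BSA, NP40 and catalase | Also added: 25 nM SUMO1 FRET substrate | Compound: 10 µM single point, 0.5% DMSO | Measured by: FRET fluorescence in CFP and YFP emission channels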
Of the large screens only hits and unclear results are named; the others gave an inactive call. A selection: hits, their analogues and other compounds. The true share with any hit is near 4%.

CN(c1ccccc1)S(=O)(=O)c1cccc(C(=O)OCC(=O)NCc2ccc3c(c2)OCO3)c1	NR3A LBD binder 12.8
CCOC(=O)N/N=C/c1c[nH]c2ccccc12	none
Cc1cc(C)c(NS(=O)(=O)c2ccc(NC(=O)c3cccs3)cc2)c(C)c1	NR3A LBD binder 25
CCn1c(=O)n(CC(=O)NC2CCCC(C)C2C)c(=O)c2ccccc21 (configuration not stated)	NR3A LBD binder 11
CC(=O)Nc1ccc(NC(=O)CSCc2ccccc2Cl)cc1	none
COc1cccc(CNc2ccc(N3CCCCC3)cc2)c1OC	none
O=C(Nc1ccccc1)Nc1nc(-c2ccc(F)c(F)c2)cs1	NR3A LBD binder 28
COc1ccc(N/C=C/C(=O)c2ccc(C)cc2)c([N+](=O)[O-])c1	NR3A LBD binder 20
C[C@H]1CCCCO[C@H](CN(C)S(=O)(=O)c2cn(C)cn2)[C@@H](C)CN([C@@H](C)CO)C(=O)c2cc(NS(=O)(=O)c3ccccc3)ccc2O1	none (no result: Arr AP2 block, NR3A LBD binder)
N/C(=N\N=C\c1ccc2c(c1)OCO2)SC1CC(=O)N(c2ccc(C(=O)O)cc2)C1=O (configuration not stated)	none
CC(=O)C1CCC2C3C=CC4=CC(=O)CCC4(C)C3CCC12C (configuration not stated)	none (no result: Arr AP2 block, NR3A LBD binder)
Brc1ccc(-c2csc(-c3c[nH]c4ccccc34)n2)cc1	NR3A LBD binder 47
Cc1ccccc1CSCC1Nc2ccc(C(=O)NCCc3ccccc3)cc2NC1=O (configuration not stated)	none (no result: Arr AP2 block, NR3A LBD binder)
O=C(N/C(=C/c1ccc(Cl)cc1)C(=O)N1CCOCC1)c1ccccc1	none
Cn1c(NCCOc2ccccc2Cl)nc2cc(-c3ccc(F)cc3)sc2c1=O	none (no result: Arr AP2 block, NR3A LBD binder)
COC1CCC2(C)C(=CCC3C4CC(O)CC4(C)CCC32)C1 (configuration not stated)	none
COC(=O)C[C@H]1CC[C@@H](NS(=O)(=O)c2ccccc2)[C@@H](CO)O1	none (no result: Arr AP2 block, Cardio protect, NR3A LBD binder, iPSC survival up, FAS TE block)
Cc1ccc(NS(=O)(=O)c2cc(-c3n[nH]c(=O)c4ccccc34)ccc2C)cc1	Cardio protect 50
CCN(C[C@H]1N[C@@](CC)(C(=O)OC)[C@H]2C(=O)N(Cc3ccccc3)C(=O)[C@@H]12)C(=O)c1ccc(C(C)(C)C)cc1	Cardio protect 63
Cc1[nH]c2ccccc2c1C(=O)COC(=O)c1cccc(S(=O)(=O)N2CCCCC2)c1	NR3A LBD binder 21
CCN(CC)c1ccc(C(=O)NNC(=O)CCNC(=O)c2ccccc2)cc1	none
C[C@]12C(=O)N(c3cccc(Cl)c3)C(=O)N1[C@H]1c3ccccc3OC[C@@H]1[C@H]2c1ccccc1	FAS TE block 75.8
CCOC(=O)c1c(-c2ccccc2)csc1NC(=O)/C(C#N)=C\c1ccc(O)c(OC)c1	NR3A LBD binder 18
O=[N+]([O-])c1cccc(/C=C/c2nc3ccc([N+](=O)[O-])cc3[nH]2)c1	NR3A LBD binder 16.0
CCCc1nc2c3ccccc3ccn2c1Cc1ccc(OC)cc1C	none (no result: Arr AP2 block, NR3A LBD binder)
CC(CCc1ccccc1)NC(=O)c1ccc(C(=O)NC(C)CCc2ccccc2)cc1 (configuration not stated)	none
CN1/C(=C/C=C/c2n(C)c3cc([N+](=O)[O-])c([N+](=O)[O-])cc3[n+]2C)C(C)(C)c2ccccc21	none (no result: Arr AP2 block, NR3A LBD binder)
Cc1ccc(CN(C)C(=O)COC(=O)CSc2ccc(C(N)=O)cc2[N+](=O)[O-])cc1	Cardio protect 58
CC1=C(C(=O)N(C(C)C)C(C)C)CC(CC(=O)NCCCCc2ccccc2)C(=O)N1Cc1ccc(C(C)(C)C)cc1 (configuration not stated)	none (no result: Arr AP2 block, NR3A LBD binder)
CCOC(=O)c1ccc(NC(=O)COc2ccc(-n3cnnn3)cc2)cc1	NR3A LBD binder 30.9
CC1Cc2ccccc2N1C(=S)NC(=O)c1ccc(Cl)cc1Cl (configuration not stated)	none
CCOC(=O)[C@]12CCC=C1N(Cc1cccc3ccccc13)C(=O)[C@H](CC(=O)N1CCN(C(=O)c3ccco3)CC1)C2	none (no result: Arr AP2 block, Cardio protect, NR3A LBD binder)
CCCCN1CC(COCc2ccccc2)Oc2cccc(Oc3ccc(F)cc3)c2S1(=O)=O (configuration not stated)	NR3A LBD binder 13
COc1ccc(S(=O)(=O)NC(=O)C2(C)CCN2C(=O)c2c(C)noc2C)cc1 (configuration not stated)	none (no result: Arr AP2 block, NR3A LBD binder)
O=C(NNc1nc(-c2ccc(Br)cc2)cs1)c1ccco1	none
Cn1c(NCC(O)CO)nc2c1c(=O)n(Cc1ccc(Cl)c(Cl)c1)c(=O)n2C (configuration not stated)	NR3A LBD binder 16.9
C=CCc1cccc(/C=N/NC(=O)c2ccc3nc[nH]c3c2)c1O	Cardio protect 50, NR3A LBD binder 11
OC(c1cc(F)cc(Cl)c1)c1ncc(-c2ccc3ccccc3c2)[nH]1 (configuration not stated)	none (no result: Arr AP2 block, NR3A LBD binder)
FC(F)(F)c1ccccc1NC(=S)Nc1cccc(Cl)c1	NR3A LBD binder 14
CC1(C)CC(=O)C2=C(C1)NC(SCC(N)=O)=C(C#N)C21CCCCC1	NR3A LBD binder 16
Nc1ncnc2c1ncn2[C@@H]1O[C@H](CNCc2ccc(-c3cc(C(F)(F)F)ccc3Cl)o2)[C@@H](O)[C@H]1O	none
COc1ccc(NC(=O)COc2nsnc2N2CCOCC2)c(OC)c1	NR3A LBD binder 14
O=C(CSc1nc2nc(-c3cccs3)cc(C(F)(F)F)c2c(=O)[nH]1)Nc1ccc(F)c(F)c1	NR3A LBD binder 35
COc1ccc2[nH]cc(CCNS(=O)(=O)c3ccc(NC(C)=O)cc3)c2c1	none
C[C@@H]1CN([C@@H](C)CO)C(=O)CCCn2nncc2CO[C@H]1CN(C)C(=O)c1ccncc1	none (no result: Arr AP2 block, NR3A LBD binder)
CC1Nc2ncnc(N3CCc4ccccc4C3)c2N(Cc2ccccc2)C1=O (configuration not stated)	none (no result: Arr AP2 block, NR3A LBD binder)
CC(=O)N[C@@H]1C=C[C@@H](CC(=O)NCc2ccc(Cl)cc2)O[C@@H]1CO	none (no result: Arr AP2 block, Cardio protect, NR3A LBD binder, iPSC survival up, FAS TE block)
Cc1onc(-c2c(F)cccc2Cl)c1C(=O)OCC(=O)c1c[nH]c2ccccc12	NR3A LBD binder 13
O=C(CSCc1c(Cl)cccc1Cl)Nc1ccccc1-c1ccccc1	NR3A LBD binder 15
CCOC(=O)C1CCN(C(c2cc3c(C)ccc(C)c3[nH]c2=O)c2nnnn2C2CCCCC2)CC1 (configuration not stated)	Cardio protect 57
O=C(COc1ccc2ccccc2c1Br)NC(=S)Nc1cccc(CO)c1	NR3A LBD binder 34
COc1ccc(C(C(=O)NC2CCCCC2)N(Cc2cccs2)C(=O)Cc2c[nH]c3ccccc23)cc1OC (configuration not stated)	Cardio protect 52
CCC(CC)c1nnc(NC(=O)c2c(C)nn(Cc3ccccc3Cl)c2C)s1	NR3A LBD binder 16
CC(=O)NC1=C(NC2CCS(=O)(=O)C2)C(=O)c2ccccc2C1=O (configuration not stated)	NR3A LBD binder 13
NC(=S)n1[nH]c(-c2ccc([N+](=O)[O-])cc2)c(N=Nc2cccc(Cl)c2)c1=O	NR3A LBD binder 25
CCCOc1ccc(C(=O)Nc2ccc(N3CCOCC3)cc2N2CCOCC2)cc1OCC	none (no result: Arr AP2 block, NR3A LBD binder)
CCOC(=O)CSc1ncc(-c2ccccc2)nn1	NR3A LBD binder 37
CCN(CC)C(=O)c1ccc(NS(=O)(=O)c2ccc3[nH]c(=O)[nH]c3c2)cc1	none
O=C(N/N=C/c1ccccc1O)c1cc[n+]([O-])cc1	Cardio protect 54
CC(=O)n1cc(/C=N/NC(=O)c2ccccc2O)c2ccccc21	NR3A LBD binder 32
CCCCCCCCCCCCCCCC(=O)Nc1ccn(C2OC(CO)C(O)C2O)c(=O)n1 (configuration not stated)	none
